Results as given in ChEMBL document CHEMBL3124809, “Back pocket flexibility provides group II p21-activated kinase (PAK) selectivity for type I 1/2 kinase inhibitors” (J Med Chem, 2014).
≈ marks a conversion by molar mass, not a printed value. Each block holds one compound with its values, some of them ahead of it. Calls of active or inactive are those of the source. No cut-off for these calls is given here.

Columns and labels:
[1] = biological target: Serine/threonine-protein kinase PAK 1 (Homo sapiens, UniProt Q13153); test: Binding affinity to N-terminal GST-His-tagged recombinant human PAK1 kinase domain expressed in Escherichia coli BL21 using KKRNRRLSVA as sustrate preincubated for 10 mins followed by ATP addition measured after 60 mins by FRET-based Z'Lyte assay
Sequence of Serine/threonine-protein kinase PAK 1 (Q13153 whole entry, the tested form may be a part): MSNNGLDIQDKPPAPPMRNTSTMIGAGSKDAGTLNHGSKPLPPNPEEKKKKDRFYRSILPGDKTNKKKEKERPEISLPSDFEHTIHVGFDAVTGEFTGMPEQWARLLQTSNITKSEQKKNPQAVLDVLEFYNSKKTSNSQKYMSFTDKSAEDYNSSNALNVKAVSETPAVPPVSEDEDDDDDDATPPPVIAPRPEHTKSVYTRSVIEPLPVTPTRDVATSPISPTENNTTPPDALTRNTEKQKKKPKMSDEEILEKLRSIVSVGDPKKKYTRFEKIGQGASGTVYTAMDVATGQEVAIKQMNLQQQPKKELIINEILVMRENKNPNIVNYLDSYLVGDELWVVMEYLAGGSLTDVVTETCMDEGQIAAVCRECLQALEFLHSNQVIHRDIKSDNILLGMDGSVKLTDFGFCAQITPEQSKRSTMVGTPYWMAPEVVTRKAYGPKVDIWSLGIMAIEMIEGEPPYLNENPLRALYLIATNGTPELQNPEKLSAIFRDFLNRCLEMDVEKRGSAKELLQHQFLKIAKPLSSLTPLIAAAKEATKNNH

[2] = biological target: T1, Serine/threonine-protein kinase PAK 4 (Homo sapiens, UniProt O96013); test: Binding affinity to N-terminal GST-tagged recombinant human PAK4 kinase domain expressed in Escherichia coli using KKRNRRLSVA as substrate preincubated for 10 mins followed by ATP addition measured after 60 mins by FRET-based Z'Lyte assay
[3] = biological target: Mitogen-activated protein kinase kinase kinase 14 (Homo sapiens) (UniProt Q99558); test: Inhibition of NIK (unknown origin) at 1 uM
Sequence of Mitogen-activated protein kinase kinase kinase 14 (Homo sapiens) (Q99558 whole entry, looked up): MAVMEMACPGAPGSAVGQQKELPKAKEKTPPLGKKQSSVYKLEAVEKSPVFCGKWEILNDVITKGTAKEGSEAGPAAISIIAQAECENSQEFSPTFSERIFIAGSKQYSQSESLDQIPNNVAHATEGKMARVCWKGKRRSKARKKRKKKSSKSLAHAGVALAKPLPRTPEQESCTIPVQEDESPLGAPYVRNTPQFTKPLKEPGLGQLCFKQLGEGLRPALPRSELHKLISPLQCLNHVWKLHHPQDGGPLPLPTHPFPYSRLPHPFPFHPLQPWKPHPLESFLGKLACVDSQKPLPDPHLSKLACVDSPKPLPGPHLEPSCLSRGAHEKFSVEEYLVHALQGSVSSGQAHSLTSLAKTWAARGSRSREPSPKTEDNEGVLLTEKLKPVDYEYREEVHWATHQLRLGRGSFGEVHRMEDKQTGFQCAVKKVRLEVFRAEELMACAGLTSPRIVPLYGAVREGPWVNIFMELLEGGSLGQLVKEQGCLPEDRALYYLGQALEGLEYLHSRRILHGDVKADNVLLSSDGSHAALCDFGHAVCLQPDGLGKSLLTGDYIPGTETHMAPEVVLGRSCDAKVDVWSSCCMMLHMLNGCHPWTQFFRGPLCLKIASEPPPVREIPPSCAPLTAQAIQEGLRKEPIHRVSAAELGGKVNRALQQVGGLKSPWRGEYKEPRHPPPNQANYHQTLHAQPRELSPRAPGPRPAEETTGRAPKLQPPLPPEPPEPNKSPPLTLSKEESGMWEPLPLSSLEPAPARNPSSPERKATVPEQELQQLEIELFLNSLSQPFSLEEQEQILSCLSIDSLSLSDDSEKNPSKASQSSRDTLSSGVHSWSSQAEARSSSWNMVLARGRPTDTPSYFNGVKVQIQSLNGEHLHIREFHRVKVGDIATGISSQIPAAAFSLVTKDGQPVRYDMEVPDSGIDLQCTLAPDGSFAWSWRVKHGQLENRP

[4] = biological target: T1, Serine/threonine-protein kinase PAK 4; test: Inhibition of PAK4 (unknown origin) at 1 uM
[5] = biological target: Misshapen-like kinase 1 (Homo sapiens) (UniProt Q8N4C8); test: Inhibition of MINK1 (unknown origin) at 1 uM
Sequence of Misshapen-like kinase 1 (Homo sapiens) (Q8N4C8 whole entry, looked up): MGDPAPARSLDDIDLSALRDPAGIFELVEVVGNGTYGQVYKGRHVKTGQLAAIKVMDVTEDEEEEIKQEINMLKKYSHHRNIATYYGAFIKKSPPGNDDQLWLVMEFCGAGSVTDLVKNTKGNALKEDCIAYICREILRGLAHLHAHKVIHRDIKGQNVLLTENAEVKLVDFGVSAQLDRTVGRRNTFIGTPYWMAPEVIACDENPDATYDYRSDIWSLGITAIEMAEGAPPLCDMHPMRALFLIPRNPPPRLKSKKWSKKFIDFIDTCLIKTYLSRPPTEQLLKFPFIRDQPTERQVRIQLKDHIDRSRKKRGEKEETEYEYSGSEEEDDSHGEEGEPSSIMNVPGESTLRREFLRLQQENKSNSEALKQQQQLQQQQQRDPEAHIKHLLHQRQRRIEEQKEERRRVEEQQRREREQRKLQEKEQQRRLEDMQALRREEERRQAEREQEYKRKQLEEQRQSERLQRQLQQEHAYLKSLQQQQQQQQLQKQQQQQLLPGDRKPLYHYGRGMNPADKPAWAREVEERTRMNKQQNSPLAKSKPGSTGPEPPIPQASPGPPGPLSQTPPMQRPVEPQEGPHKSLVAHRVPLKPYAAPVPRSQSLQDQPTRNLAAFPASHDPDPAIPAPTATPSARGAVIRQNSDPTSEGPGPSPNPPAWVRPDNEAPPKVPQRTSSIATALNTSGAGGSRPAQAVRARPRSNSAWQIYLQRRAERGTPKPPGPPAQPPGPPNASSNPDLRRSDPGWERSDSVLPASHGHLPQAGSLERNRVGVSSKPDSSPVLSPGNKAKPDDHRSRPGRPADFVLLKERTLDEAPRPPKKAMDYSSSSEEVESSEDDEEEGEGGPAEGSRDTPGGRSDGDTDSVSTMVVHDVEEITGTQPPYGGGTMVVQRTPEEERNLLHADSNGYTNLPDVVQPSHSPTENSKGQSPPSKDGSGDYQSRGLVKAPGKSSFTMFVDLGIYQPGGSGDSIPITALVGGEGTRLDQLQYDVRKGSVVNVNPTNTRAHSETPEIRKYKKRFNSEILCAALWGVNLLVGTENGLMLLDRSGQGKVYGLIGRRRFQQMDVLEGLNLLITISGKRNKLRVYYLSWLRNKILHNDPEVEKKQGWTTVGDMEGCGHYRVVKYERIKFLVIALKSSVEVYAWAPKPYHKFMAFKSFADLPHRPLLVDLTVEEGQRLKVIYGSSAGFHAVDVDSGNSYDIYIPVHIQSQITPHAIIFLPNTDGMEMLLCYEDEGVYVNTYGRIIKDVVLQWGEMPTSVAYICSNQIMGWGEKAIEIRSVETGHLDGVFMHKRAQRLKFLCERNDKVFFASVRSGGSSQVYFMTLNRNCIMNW

[6] = biological target: Mitogen-activated protein kinase kinase kinase kinase 4 (Homo sapiens) (UniProt O95819); test: Inhibition of MAP4K4 (unknown origin) at 1 uM
Sequence of Mitogen-activated protein kinase kinase kinase kinase 4 (Homo sapiens) (O95819 2-1239 limits assumed): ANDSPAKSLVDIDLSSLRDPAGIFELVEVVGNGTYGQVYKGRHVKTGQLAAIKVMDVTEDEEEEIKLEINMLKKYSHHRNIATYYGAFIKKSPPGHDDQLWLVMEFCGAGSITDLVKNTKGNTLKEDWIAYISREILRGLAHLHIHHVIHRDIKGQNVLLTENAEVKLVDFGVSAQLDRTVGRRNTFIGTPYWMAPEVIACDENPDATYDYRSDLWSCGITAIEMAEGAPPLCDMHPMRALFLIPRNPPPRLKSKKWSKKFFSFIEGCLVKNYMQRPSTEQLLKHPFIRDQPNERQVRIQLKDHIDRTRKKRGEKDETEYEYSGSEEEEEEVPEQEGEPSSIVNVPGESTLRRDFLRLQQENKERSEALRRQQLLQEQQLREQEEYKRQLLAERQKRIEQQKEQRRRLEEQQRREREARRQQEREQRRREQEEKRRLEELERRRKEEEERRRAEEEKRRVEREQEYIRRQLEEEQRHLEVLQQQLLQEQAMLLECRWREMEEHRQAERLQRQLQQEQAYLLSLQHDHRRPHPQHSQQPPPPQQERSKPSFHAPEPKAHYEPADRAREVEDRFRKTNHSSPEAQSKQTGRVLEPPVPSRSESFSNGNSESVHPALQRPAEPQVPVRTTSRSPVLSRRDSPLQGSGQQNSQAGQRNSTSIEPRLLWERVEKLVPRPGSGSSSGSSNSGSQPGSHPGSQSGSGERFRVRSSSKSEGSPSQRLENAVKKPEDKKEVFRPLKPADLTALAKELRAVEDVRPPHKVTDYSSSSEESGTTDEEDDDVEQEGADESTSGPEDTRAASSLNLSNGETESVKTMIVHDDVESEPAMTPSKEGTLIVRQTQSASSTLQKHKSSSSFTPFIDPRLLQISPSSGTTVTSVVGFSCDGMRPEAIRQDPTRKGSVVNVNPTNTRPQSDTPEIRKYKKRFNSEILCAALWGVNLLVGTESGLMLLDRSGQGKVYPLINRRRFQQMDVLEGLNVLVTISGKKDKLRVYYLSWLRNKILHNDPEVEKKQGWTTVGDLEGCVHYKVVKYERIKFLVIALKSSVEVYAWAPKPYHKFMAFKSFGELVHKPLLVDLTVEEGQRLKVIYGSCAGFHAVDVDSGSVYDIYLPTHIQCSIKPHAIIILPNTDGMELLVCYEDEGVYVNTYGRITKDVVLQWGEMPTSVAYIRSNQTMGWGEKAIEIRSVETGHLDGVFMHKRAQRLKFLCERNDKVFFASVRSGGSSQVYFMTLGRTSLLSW

[7] = biological target: T2, Tyrosine-protein kinase JAK3 (Homo sapiens) (UniProt P52333); test: Inhibition of JAK3 (unknown origin) at 1 uM
T2 sequence (whole entry): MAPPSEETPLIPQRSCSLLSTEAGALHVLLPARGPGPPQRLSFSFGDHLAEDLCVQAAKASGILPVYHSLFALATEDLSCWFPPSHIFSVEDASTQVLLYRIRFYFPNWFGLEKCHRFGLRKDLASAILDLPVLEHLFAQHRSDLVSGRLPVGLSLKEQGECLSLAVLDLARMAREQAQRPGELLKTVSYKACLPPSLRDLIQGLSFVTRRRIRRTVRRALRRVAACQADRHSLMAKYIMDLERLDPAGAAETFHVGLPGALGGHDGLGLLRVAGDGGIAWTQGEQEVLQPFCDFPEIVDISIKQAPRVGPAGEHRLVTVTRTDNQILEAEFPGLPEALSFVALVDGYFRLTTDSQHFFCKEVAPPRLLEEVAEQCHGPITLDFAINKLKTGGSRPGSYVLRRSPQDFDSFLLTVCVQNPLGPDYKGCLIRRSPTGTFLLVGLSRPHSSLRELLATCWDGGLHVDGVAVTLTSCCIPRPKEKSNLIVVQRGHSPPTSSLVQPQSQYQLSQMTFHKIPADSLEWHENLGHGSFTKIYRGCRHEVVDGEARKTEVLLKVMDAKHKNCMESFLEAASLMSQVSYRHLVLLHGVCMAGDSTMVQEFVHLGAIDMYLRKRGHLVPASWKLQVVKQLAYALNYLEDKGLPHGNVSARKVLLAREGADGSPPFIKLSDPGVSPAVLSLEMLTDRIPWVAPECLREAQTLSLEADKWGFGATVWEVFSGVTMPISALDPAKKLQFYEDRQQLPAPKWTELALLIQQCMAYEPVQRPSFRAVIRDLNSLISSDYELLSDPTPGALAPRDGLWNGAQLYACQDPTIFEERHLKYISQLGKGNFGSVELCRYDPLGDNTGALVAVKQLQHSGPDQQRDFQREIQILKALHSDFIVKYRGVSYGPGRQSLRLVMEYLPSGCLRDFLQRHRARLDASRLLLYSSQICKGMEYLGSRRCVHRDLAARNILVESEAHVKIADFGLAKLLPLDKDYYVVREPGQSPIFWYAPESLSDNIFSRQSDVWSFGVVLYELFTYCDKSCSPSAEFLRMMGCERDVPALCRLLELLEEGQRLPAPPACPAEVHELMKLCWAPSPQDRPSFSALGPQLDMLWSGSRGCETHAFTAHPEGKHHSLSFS

[8] = biological target: Mitogen-activated protein kinase kinase kinase kinase 5 (Homo sapiens) (UniProt Q9Y4K4); test: Inhibition of KHS1 (unknown origin) at 1 uM
Sequence of Mitogen-activated protein kinase kinase kinase kinase 5 (Homo sapiens) (Q9Y4K4 whole entry, looked up): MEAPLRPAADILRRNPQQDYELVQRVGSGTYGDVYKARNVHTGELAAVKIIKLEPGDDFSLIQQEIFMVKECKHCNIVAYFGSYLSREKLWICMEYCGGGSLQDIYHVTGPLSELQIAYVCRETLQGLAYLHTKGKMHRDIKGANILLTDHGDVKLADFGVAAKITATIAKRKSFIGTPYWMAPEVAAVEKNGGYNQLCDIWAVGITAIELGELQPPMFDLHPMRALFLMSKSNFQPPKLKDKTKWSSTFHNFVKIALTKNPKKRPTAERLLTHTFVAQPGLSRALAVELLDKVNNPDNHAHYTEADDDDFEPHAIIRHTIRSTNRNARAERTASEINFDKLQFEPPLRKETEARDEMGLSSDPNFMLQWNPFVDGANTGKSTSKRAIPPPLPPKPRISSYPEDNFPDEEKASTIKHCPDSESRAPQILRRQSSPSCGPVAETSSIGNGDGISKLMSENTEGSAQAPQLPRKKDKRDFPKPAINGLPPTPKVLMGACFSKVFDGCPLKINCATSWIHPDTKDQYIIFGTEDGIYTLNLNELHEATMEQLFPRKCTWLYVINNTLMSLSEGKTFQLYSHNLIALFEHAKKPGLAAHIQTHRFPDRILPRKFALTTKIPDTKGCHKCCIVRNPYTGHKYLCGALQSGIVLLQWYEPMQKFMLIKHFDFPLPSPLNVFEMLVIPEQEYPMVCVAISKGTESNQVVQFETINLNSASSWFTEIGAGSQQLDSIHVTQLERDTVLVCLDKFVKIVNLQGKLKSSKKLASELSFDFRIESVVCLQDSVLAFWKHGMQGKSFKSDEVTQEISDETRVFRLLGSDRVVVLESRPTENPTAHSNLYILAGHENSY

[9] = Plasma protein binding in human plasma; assay type: ADME, cell-free; details: read-out: PPB (converted)
[10] = Kinetic solubility of the compound; assay type: physicochemical; details: read-out: Kinetic_solubility
[11] = Thermodynamic solubility of the compound; assay type: physicochemical; details: read-out: Therm_solubility
[12] = biological target: T1, Serine/threonine-protein kinase PAK 4; test: Inhibition of PAK4 (unknown origin)
[13] = biological target: T3, Serine/threonine-protein kinase PAK 5 (Homo sapiens, UniProt Q9P286); test: Inhibition of PAK5 (unknown origin)
[14] = biological target: T4, Serine/threonine-protein kinase PAK 6 (Homo sapiens, UniProt Q9NQU5); test: Inhibition of PAK6 (unknown origin)
[15] = biological target: Serine/threonine-protein kinase PAK 2 (Homo sapiens, UniProt Q13177); test: Inhibition of PAK2 (unknown origin)
[16] = biological target: Serine/threonine-protein kinase PAK 3 (Homo sapiens, UniProt O75914); test: Inhibition of PAK3 (unknown origin)
[17] = Apparent permeability across apical to basolateral side in MDCK cells; assay type: ADME, cell-based, Canis lupus familiaris; details: dog
[18] = Lipophilicity, log D of the compound at pH 7.4; assay type: physicochemical; details: buffer
[19] = biological target: T5, Ephrin type-B receptor 1 (Homo sapiens, UniProt P54762); test: Inhibition of EphB1 (unknown origin)
T5 sequence (P54762 whole entry): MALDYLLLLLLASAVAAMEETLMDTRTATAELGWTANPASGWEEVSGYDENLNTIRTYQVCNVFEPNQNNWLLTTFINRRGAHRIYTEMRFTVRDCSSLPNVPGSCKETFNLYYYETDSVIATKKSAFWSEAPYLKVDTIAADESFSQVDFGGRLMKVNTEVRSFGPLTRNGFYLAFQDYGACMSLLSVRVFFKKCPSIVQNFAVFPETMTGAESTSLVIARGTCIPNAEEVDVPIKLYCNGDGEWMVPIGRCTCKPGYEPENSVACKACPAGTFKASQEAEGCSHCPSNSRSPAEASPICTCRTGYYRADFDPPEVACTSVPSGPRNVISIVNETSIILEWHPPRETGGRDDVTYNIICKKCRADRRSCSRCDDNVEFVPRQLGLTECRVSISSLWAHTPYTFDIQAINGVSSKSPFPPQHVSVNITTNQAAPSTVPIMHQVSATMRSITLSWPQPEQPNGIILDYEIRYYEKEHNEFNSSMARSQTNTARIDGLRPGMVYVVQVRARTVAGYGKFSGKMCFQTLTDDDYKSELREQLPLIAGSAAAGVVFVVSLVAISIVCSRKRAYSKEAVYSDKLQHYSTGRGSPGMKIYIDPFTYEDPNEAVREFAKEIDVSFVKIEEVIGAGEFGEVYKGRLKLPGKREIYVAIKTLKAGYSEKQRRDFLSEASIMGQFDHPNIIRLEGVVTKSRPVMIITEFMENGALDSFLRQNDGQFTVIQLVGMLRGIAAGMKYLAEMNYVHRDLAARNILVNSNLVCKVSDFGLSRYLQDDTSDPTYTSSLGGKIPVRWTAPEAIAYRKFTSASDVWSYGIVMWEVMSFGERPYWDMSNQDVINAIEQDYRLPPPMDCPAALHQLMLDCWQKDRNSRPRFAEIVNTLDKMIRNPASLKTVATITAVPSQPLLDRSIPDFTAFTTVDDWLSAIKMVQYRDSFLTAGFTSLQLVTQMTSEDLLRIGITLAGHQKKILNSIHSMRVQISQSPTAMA

[20] = tested on: MCF-10A; test: Cytotoxicity against human MCF10A cells harboring PIK3CA H1047R mutant cells assessed as reduction in cell viability at 50 uM after 24 to 48 hrs by Celltiter-glo luminescence assay; assay type: functional, cell-based
Summary of the method: (§1)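 Cells sparsely plated in 96-well plates and allowed to adhere, then given DMSO or compound (0.1, 1, 10, 50 μM) for 24 and 48 h. Metabolically active cells quantified by CellTiter-Glo luminescence. MDA-MB-436 grown in DMEM/10% FBS; MCF10A PIK3CA (one endogenous H1047R allele) in DMEM/F12 with 5% horse serum, insulin, hydrocortisone.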

[21] = tested on: MDA-MB-436; test: Cytotoxicity against human MDA-MB-436 cells assessed as reduction in cell viability at 50 uM after 24 to 48 hrs by Celltiter-glo luminescence assay; assay type: functional, cell-based; summary of the method: as §1
[22] = Cytotoxicity against human MDA-MB-436 cells assessed as reduction in cell viability at 10 uM after 24 to 48 hrs by Celltiter-glo luminescence assay; assay type: functional; summary of the method: as §1
[23] = Cytotoxicity against human MCF10A cells harboring PIK3CA H1047R mutant cells assessed as reduction in cell viability at 10 uM after 24 to 48 hrs by Celltiter-glo luminescence assay; assay type: functional, MCF-10A; summary of the method: as §1
[24] = Antiinvasive activity against human MCF10A cells harboring PIK3CA H1047R mutant assessed as reduction of wound density at 10 uM after 48 hrs by matrigel assay; assay type: functional, MCF-10A; parameters: scale not given: the % may be the effect or the level left
[25] = tested on: MCF-10A; test: Antiinvasive activity against human MCF10A cells harboring PIK3CA H1047R mutant assessed as complete wound closure at 0.1 to 50 uM after 40 hrs by matrigel assay; assay type: functional, cell-based
[26] = tested on: MDA-MB-436; test: Antiinvasive activity against human MDA-MB-436 cells assessed as reduction of wound density after 80 hrs by matrigel assay; assay type: functional, cell-based
[27] = Antiinvasive activity against human MDA-MB-436 cells assessed as reduction of wound density at 1 uM after 80 hrs by matrigel assay; assay type: functional; parameters: scale not given: the % may be the effect or the level left
[28] = tested on: MDA-MB-436; test: Antiinvasive activity against human MDA-MB-436 cells assessed as complete wound closure at 0.1 to 50 uM after 80 hrs by matrigel assay; assay type: functional, cell-based
[29] = Antimigratory activity in human MCF10A cells harboring PIK3CA H1047R mutant assessed as reduced wound density at >10 uM after 20 hrs by wound healing assay; assay type: functional, MCF-10A; parameters: scale not given: the % may be the effect or the level left
Summary of the method: (§2)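 Monolayer of 40 000 cells per well, grown overnight, scratched with WoundMaker, washed twice with warm medium, then given medium with DMSO or compound (0.1, 1, 10, 50 μM). Relative wound density from phase-contrast time-lapse images, collected and quantified every 2 h on IncuCyte.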

[30] = Antimigratory activity in human MDA-MB-436 cells assessed as reduction in wound density at >10 uM after 1 to 24 hrs by wound healing assay; assay type: functional; parameters: scale not given: the % may be the effect or the level left; summary of the method: as §2
[31] = biological target: T4, Serine/threonine-protein kinase PAK 6; test: Inhibition of PAK6 (unknown origin) at 0.1 uM
[32] = biological target: T3, Serine/threonine-protein kinase PAK 5; test: Inhibition of PAK5 (unknown origin) at 0.1 uM
[33] = biological target: T1, Serine/threonine-protein kinase PAK 4; details: 0.1 uM
[34] = biological target: Mitogen-activated protein kinase kinase kinase 14 (Homo sapiens) (UniProt Q99558); test: Inhibition of NIK (unknown origin) at 10 uM
[35] = biological target: Misshapen-like kinase 1 (Homo sapiens) (UniProt Q8N4C8); test: Inhibition of MINK1 (unknown origin) at 10 uM
[36] = biological target: Mitogen-activated protein kinase kinase kinase kinase 4 (Homo sapiens) (UniProt O95819); test: Inhibition of MAP4K4 (unknown origin) at 10 uM
[37] = biological target: T2, Tyrosine-protein kinase JAK3 (Homo sapiens); test: Inhibition of JAK3 (unknown origin) at 10 uM
[38] = biological target: Mitogen-activated protein kinase kinase kinase kinase 5 (Homo sapiens) (UniProt Q9Y4K4); test: Inhibition of KHS1 (unknown origin) at 10 uM
[39] = biological target: T1, Serine/threonine-protein kinase PAK 4; details: 10 uM

SMILES: Cc1nc2ccc(C#C[C@@](C)(O)c3nccs3)cc2n1-c1ncnc(N)n1
Ki [1]: > 4500 nM | Ki [2]: 600 nM

SMILES: CC(C)(O)C#Cc1ccc2cnn(-c3cc(N)ncn3)c2c1
Ki [1]: > 4500 nM | Ki [2]: 1300 nM

SMILES: COCCNc1nc2ccc(C#CC3(O)CCCCC3)cc2n1-c1ccnc(N)n1
fraction unbound [9]: 0.04 | solubility kinetic [10]: 30 µM (≈ 12.2 µg/mL) | solubility thermodynamic [11]: 6.3 µM (≈ 2.56 µg/mL) | IC50 [12]: 7.5 nM | IC50 [13]: 126 nM | IC50 [14]: 36 nM | IC50 [15]: 970 nM | IC50 [16]: > 10000 nM | Papp A→B [17]: 22.2 ×10⁻⁶ cm/s | logD [18]: 3.6 | IC50 [19]: > 10000 nM | Activity [20]: Active | Activity [21]: Active | Activity [22]: 50% | Activity [23]: 50% | Activity [24]: 50% | Activity [25]: Active | Activity [26]: Dose-dependent effect | Activity [27]: 50% | Activity [28]: inactive | Activity [29]: 50% | Activity [30]: 50% | inhibition [31]: > 60% | inhibition [32]: > 60% | inhibition [3]: 46% | inhibition [4]: 100% | inhibition [5]: 5% | inhibition [6]: -4% | inhibition [7]: -1% | inhibition [8]: 14% | inhibition [33]: > 60%

SMILES: COCCNc1nc2ccc(C#CC(C)(C)O)cc2n1-c1ccnc(N)n1
Ki [1]: > 4500 nM | Ki [2]: 140 nM | inhibition [34]: 84% | inhibition [35]: 32% | inhibition [36]: 40% | inhibition [37]: 31% | inhibition [38]: 88% | inhibition [39]: 97%

SMILES: Cc1nc2ccc(C#CC(C)(O)CC3CC3)cc2n1-c1ncnc(N)n1 (racemic)
Ki [1]: > 4500 nM | Ki [2]: 670 nM

More lines, now with the values ahead:

Ki [2]: 68 nM | inhibition [3]: 56% | inhibition [4]: 91% | inhibition [5]: 6% | inhibition [6]: 4% | inhibition [7]: -2% | inhibition [8]: 44%
SMILES: Cc1nc2ccc(C#CC3(O)CCCCC3)cc2n1-c1ncnc(N)n1

Ki [1]: 15300 nM | Ki [2]: 500 nM | inhibition [3]: 68% | inhibition [4]: 34% | inhibition [5]: 27% | inhibition [6]: 31% | inhibition [7]: 2% | inhibition [8]: 81%
SMILES: Cc1nc2ccc(C#CC(C)(C)O)cc2n1-c1ncnc(N)n1

Ki [1]: > 4500 nM | Ki [2]: 190 nM
SMILES: Cc1nc2ccc(C#C[C@@]3(O)C[C@@H]4CC[C@H]3C4)cc2n1-c1ncnc(N)n1 (racemic)
